Most compounds without a hit are left out; they make up all but 3.7% or so of the library.
KCNK3 inh – human KCNK3 channel inhibitors, primary screen, CHO cells, FluxOR thallium flux, B-score; Potassium channel subfamily K member 3 (Homo sapiens), O14649; FluxOR fluorescence; active compounds read low; B-score at 10 µM; 340,000 tested, 0.84% active;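 active means B-score under library mean minus 4 SD, starting fluorescence ratio at most library mean plus 5 SD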;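 further: more negative B-score means stronger inhibition of thallium flux through KCNK3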
KCNK9 block – KCNK9 potassium channel inhibitors, primary screen, HEK293 cells, thallium flux | FluxOR thallium flux fluorescence; active compounds read low | B-score at 10 µM | 310,000 tested, 1.2% active | Potassium channel subfamily K member 9 (Homo sapiens), Q9NPC2;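 active means ratio B-score over 3 SD below the library mean, with starting fluorescence within 5 SD of its mean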;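 further: negative B-score means less thallium flux so channel inhibition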
Kir21 inh – inhibitors of mouse Kir2.1 inward-rectifier potassium channel. 310,000 tested, 0.85% active. HEK293-Kir2.1, FluxOR thallium flux fluorescence; active compounds read low. B-score at 10 µM. Inward rectifier potassium channel 2 (Mus musculus), P35561;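 active means fluorescence ratio B-score at or below minus 3 SD of library scores, with starting-brightness B-score within 2 SD, cut at about -4.2 in these data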;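 further: channel flux triggered by added potassium and thallium sulfate stimulus; B-score of peak minus minimum fluorescence over baseline after thallium stimulus; more negative B-score means stronger Kir2.1 block with less thallium influx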
KCNQ1 inh – inhibitors of human KCNQ1 channel, primary screen, cell-based, thallium flux, high-throughput; CHO-K1 KCNQ1, FluxOR thallium flux fluorescence; active compounds read high; 310,000 tested, 1.3% active; Potassium voltage-gated channel subfamily KQT member 1 (Homo sapiens), P51787; AID 2642, 2010; B-score at 10 µM;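 active means compounds whose thallium flux B-score, printed positive for inhibition, exceeds three library SD while starting fluorescence stays within three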;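 further: channel opened by potassium depolarization with thallium stimulus after 20 min compound exposure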
Target sequence (P51787 whole entry, looked up): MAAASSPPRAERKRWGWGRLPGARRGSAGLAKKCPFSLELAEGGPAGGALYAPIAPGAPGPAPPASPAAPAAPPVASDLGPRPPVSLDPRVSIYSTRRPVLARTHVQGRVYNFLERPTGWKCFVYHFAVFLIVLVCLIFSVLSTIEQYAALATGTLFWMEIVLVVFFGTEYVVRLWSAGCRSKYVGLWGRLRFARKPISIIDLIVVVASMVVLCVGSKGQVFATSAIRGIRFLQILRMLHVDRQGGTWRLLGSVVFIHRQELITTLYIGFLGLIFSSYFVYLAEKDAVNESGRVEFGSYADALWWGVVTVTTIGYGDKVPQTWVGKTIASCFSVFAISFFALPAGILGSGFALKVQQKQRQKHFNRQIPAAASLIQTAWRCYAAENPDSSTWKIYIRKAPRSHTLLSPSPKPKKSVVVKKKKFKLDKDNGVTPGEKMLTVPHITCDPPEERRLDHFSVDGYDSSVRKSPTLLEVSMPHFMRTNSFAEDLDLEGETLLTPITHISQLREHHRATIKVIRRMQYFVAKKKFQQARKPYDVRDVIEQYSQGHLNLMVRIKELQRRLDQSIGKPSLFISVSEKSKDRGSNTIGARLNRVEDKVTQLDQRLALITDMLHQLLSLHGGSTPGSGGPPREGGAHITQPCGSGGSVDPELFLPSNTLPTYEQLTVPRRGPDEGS
hERG rescue – hERG rescue from dofetilide block, primary screen, cell-based, CHO-hERG, FluxOR thallium flux, dofetilide IC70; dofetilide IC70 present; 310,000 tested, 0.51% active; activation (rescue from dofetilide block), less the hit threshold, % at 10 µM; Voltage-gated inwardly rectifying potassium channel KCNH2 (Homo sapiens), Q12809; AID 1511, 2009;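 active means activation above the mean of controls blocked by dofetilide plus 5 SD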;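 further: thallium influx through hERG after potassium depolarization seen as dye fluorescence rise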
KCNQ1 pot – potentiators or activators of KCNQ1 channel, primary screen, cell-based, thallium flux, high-throughput; Potassium voltage-gated channel subfamily KQT member 1 (Homo sapiens), P51787; CHO-K1 KCNQ1, thallium flux FluxOR fluorescence; active compounds read high; B-score at 10 µM; 310,000 tested, 0.35% active; AID 2648, 2010;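 active means fluorescence ratio B-score, a plate-corrected score, at least three library SD, with initial intensity B-score within 5 SD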
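System: Stable KCNQ1 CHO-K1 line | Incubation: 90 min dye loading and 20 min compound exposure, both at room temperature | Measure: Ratio B score | Medium: Assay buffer for compound exposure, DMSO matched across wells | Compound dosing: Single-concentration screen | Probe or stimulus: K+/Tl+ depolarizing stimulus | Measured by: Kinetic FluxOR fluorescence, 10 s baseline plus 110 s post-stimulus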
The depositor's hits bear a star; i = inactive; / = not tested or not shown.

SMILES	KCNK3 inh	KCNK9 block	Kir21 inh	KCNQ1 inh	hERG rescue	KCNQ1 pot
O=C1CC(C(=O)Nc2cccc3ccccc23)C2(CCCC2)O1 (stereo unspecified)	i	i	-2.1	i	7.8*	i
COCC1CCCN(C(=O)c2cc(COc3ccc4ncccc4c3)on2)C1 (stereo unspecified)	i	i	0.02	6*	-18	i
Cc1ccccc1OCC1Cn2c(nc3c2c(=O)n(C)c(=O)n3C)O1 (stereo unspecified)	i	i	-0.4	i	-2	i
Cc1ccc(-n2cc(-c3ccc([N+](=O)[O-])cc3)[nH]c2=S)c(C)c1	i	i	0.03	i	7.2*	i
Cc1ccc(S(=O)(=O)N2CCOCC2)cc1C(=O)NCCCn1ccnc1	i	i	-2.1	i	4.7*	i
COC(=O)c1cc(S(=O)(=O)NCc2cc(OC)c(OC)c(OC)c2)cn1C	i	i	-1.5	i	-9	i
CC(=O)c1ccc(S(=O)(=O)NC2CC(=O)N(c3ccc(Cl)cc3)C2)cc1 (stereo unspecified)	i	i	-1.2	i	-14	i
O=c1oc2cc(O)ccc2c2c1CCCC2	i	i	-6.5*	i	-24	i
Cc1ccc(NC(=S)NC(=O)c2cncc(Br)c2)cc1Cl	i	i	0.57	i	8.8*	i
O=C1NC(=O)/C(=C/c2cc3c(cc2Br)OCO3)S1	i	i	1.1	i	7.0*	i
CC1CN(CCOCCOc2ccccc2-c2ccccc2)CC(C)O1 (stereo unspecified)	i	i	-3.1	i	-8	i
Cc1c(C(=O)c2no[n+]([O-])c2C(=O)c2cnn(C)c2C)cnn1C	i	i	-0.01	6*	-9	i
CCOC(=O)c1c(NC(=S)Nc2ccc(OC)cc2)sc2c1CCC2	i	i	0.67	i	-17	i
CCOC(=O)CN1C(=O)N[C@@H](c2cccc(F)c2)C(C(=O)OC)=C1C	i	i	-6.1*	i	-7	i
CCc1ccc(/C=C2\Oc3cc(OS(C)(=O)=O)ccc3C2=O)cc1	i	i	0.23	i	-5	i
Cc1ccc(C(=O)N2CCC(C(=O)c3c(C)cc(C)cc3C)CC2)cc1	i	i	-1.4	i	-8	i
O=[N+]([O-])c1ccccc1-c1nc(-c2ccc(Br)o2)no1	i	i	-2.2	i	-8	i
COc1ccccc1C(CNC(=O)C1CCN(C(=O)Nc2ccccc2)CC1)N1CCCC1 (stereo unspecified)	i	/	/	/	/	/
Cc1ccc2c(c1C)C(=O)C(=O)N2	i	/	/	/	/	/
NC(=O)C1CCCN(C(=O)c2cccc(NC(=O)c3cccs3)c2)C1 (stereo unspecified)	i	/	/	/	/	/
COc1ccc(N=c2oc3cc(O)ccc3cc2C(=O)Nc2ccccn2)cc1OC	i	-6.8*	0.71	9*	-18	i
CCOC(=O)C1CCN(S(=O)(=O)c2c(Cl)ccc3nonc23)CC1	i	i	-1.1	i	-19	9*
CC(C)Cn1nc(NC(=O)c2cccs2)c2cc3ccccc3nc21	i	-7*	0.62	i	-8	i
CCOC(=O)c1cc(CC)sc1NC(=O)COC	i	i	-0.71	i	-6	i
CCC(NC(=O)C1(C)CC1(Br)Br)c1ccc(C)cc1 (stereo unspecified)	i	i	0.03	i	-10	i
SMILES	KCNK3 inh	KCNK9 block	Kir21 inh	KCNQ1 inh	hERG rescue	KCNQ1 pot
Cc1ccc(Oc2c(C(N)=O)cc([N+](=O)[O-])cc2[N+](=O)[O-])cc1	i	i	-5.5*	6*	-15	i
CC1CCN(C(=S)NC(=O)c2ccc(C(C)(C)C)cc2)CC1	i	i	1.1	i	14*	29*
O=C(O)c1cccc(CSc2nc(-c3ccccc3)cc(C(F)(F)F)n2)c1	i	i	0.09	i	-18	i
Oc1ccc(C=NC2CCCCC2)cc1	i	i	-0.07	i	-12	i
CS(=O)(=O)c1sc(C#N)c2c1C(=O)CC(c1ccccc1)C2 (stereo unspecified)	i	i	-5.9	i	-10	27*
COCCn1c(=N)c(C(=O)NCc2ccco2)cc2c(=O)n3cc(C)ccc3nc21	i	i	-1.3	i	-23	i
COc1ccc(NC(=O)CN(c2ccc(OC)c(Cl)c2)S(=O)(=O)c2ccccc2)c(OC)c1	i	i	-0.25	6*	-1	i
O=C(O)c1ccc(CN2CCCCC2)o1	i	i	-0.39	i	5.1*	i
COc1ccc(NC(=O)N(C)C[C@H]2Oc3ccc(NC(=O)Nc4ccc5c(c4)OCO5)cc3C(=O)N([C@H](C)CO)C[C@@H]2C)cc1	i	/	/	/	/	/
CC(=O)Sc1nc(-c2ccccc2)[nH]c1S(=O)(=O)c1ccc(C)cc1	/	i	0.36	10*	-7	i
CSc1ccccc1NC(=O)Cc1ccccc1	i	i	-0.43	i	-13	i
CCc1cc(OCCCCNCc2ccccc2)ccc1Cl	i	i	-11*	i	-20	i
CCCc1nc2c(s1)CCc1onc(-c3ccc(Cl)cc3)c1-2	i	-7.1*	0.47	i	-6	i
Cc1cc(Br)ccc1OCCNCc1ccccc1	i	i	-10*	i	-8	i
CC(C)Oc1ccc(CNC(=O)CC(c2ccccc2)c2cc(Cl)ccc2O)cc1 (stereo unspecified)	i	-7.3*	0.16	7*	-13	i
Cc1ccc(NC(=S)N(CCCN2CCCC2)Cc2cccn2Cc2ccc(Cl)cc2)cc1Cl	i	i	0.5	7*	-12	i

Source: PubChem
